Compound activity as filed in PubChem.
M1 antagonist = antagonists of rat M1 muscarinic receptor. Muscarinic acetylcholine receptor M1 (Rattus norvegicus), P08482. CHO-M1 cells, Fluo-4 calcium, ACh EC80 antagonist mode; stronger effect = lower value. B-score at 10 µM. 64,000 tested, 3.4% active. AID 628, 2007;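 active = calcium fluorescence response, raw or row-and-column corrected B-score, differing from the plate sample mean either way at a set confidence level, mostly lower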
Target sequence (P08482 whole entry, looked up): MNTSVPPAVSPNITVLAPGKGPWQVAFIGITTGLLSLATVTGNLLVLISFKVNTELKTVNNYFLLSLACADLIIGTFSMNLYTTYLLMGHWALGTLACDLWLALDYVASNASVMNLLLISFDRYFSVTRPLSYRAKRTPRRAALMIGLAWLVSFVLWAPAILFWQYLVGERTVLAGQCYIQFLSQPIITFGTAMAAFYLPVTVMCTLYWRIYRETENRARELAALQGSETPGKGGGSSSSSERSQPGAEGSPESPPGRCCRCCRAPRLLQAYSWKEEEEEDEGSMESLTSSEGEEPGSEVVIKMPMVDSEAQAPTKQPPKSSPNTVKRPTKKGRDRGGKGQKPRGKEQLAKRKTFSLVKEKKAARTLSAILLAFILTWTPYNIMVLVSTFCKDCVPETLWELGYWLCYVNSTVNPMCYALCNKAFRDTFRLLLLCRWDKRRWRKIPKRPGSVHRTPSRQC
D1 allo mod = D1 CRE-luciferase signal change, two-sided – cell-based, HEK293 D1, dopamine EC30, D1 allosteric modulator project, primary screen; D(1A) dopamine receptor (Homo sapiens), P21728; dopamine EC30 potentiation; actives deviate in either direction; B-score at 10 µM; 58,000 tested, 5.9% active; AID 641, 2007;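 active = luminescence count or its row- and column-corrected plate score outside the 99.7% band of the plate's sample wells, on either side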
hDAT+cocaine = changed hDAT dopamine uptake under cocaine IC80, either direction, primary screen, cocaine antagonist project, cell-based, LLC-PK1 hDAT, [14C]-dopamine uptake, MLSMR; 110,000 tested, 1.3% active; B-score at 10 µM; Sodium-dependent dopamine transporter (Homo sapiens), Q01959; AID 449768, 2010; LLC-PK1 hDAT cells, [14C]-dopamine uptake with cocaine IC80; actives deviate in either direction;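 active = Z score or B-score, a plate-position-corrected score, falls beyond the plate's 99.7% confidence bounds, in either direction; inactive = both scores lie inside the 99.7% bounds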;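 note: scored against the spread of the other compound wells on the same plate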
HEK293 NFkB inh = inhibitors of PMA/ionomycin-induced NF-kB reporter, primary screen, antigen receptor NF-kB inhibitor project, cell-based, HEK-293 luciferase reporter, luminescence | inhibition, % at 3 µM | 62,000 tested, 0.21% active | HEK-293 NF-kB luciferase reporter | AID 465, 2006;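 active = inhibition above the mean of all tested compounds plus 3 SD, cut at about 40% in these data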;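 note: 0% = stimulated DMSO wells and 100% = 10 µM reference inhibitor 5653914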
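Material: HEK-293 cells with stable firefly luciferase reporter driven by four HIV NF-kB elements / Also added: PMA plus ionomycin mix as NF-kB-activating stimulus / Compound dosing: 3 µM once, 0.30% DMSO / Times: 1 h pretreatment, 16 h stimulation, 37 °C / Signal: luminescence / Evaluation: per-plate % inhibition versus controls / Benchmarks: DMSO and 10 µM reference inhibitor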
Jurkat viability = cytotoxicity toward Jurkat T cells, primary screen, cytotoxicity control, cell-based, Jurkat E6.1, 60K MLSMR library; Jurkat E6.1 viability, ATP luminescence, 48 h; inhibition, % at 4 µM; 56,000 tested, 1.2% active; AID 463, 2006;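 active = inhibition above the mean inhibition of all tested compounds plus 3 SD, cut at about 28% in these data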
M1 ag = M1 muscarinic receptor agonists, primary screen, CHO-M1 cells, Fluo-4 calcium, agonist mode; Fluo-4 calcium fluorescence; stronger effect = higher value; B-score at 10 µM; 64,000 tested, 3% active;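 active = fluorescence rise, raw or as B-score row- and column-corrected plate score, outside the 99.7% band of its plate's samples, either direction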
D1 PAM confirm = D1 receptor positive allosteric modulators, retest, confirmation, cell-based, HEK293 D1, CRE-luciferase, duplicate; 2,200 tested, 88% active; shares compounds with D1 allo mod; luminescence at 10 µM; AID 642, 2007; dopamine EC30 potentiation; stronger effect = higher value;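 active = luminescence in either of two replicates above the same-plate mean plus 3 SD of the low-dose dopamine control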
D1 ag no DA = D1 receptor agonism without dopamine, confirmation, mechanism study for D1 allosteric modulator project, cell-based, HEK293 D1, CRE-luciferase, secondary assay 1; shares compounds with D1 allo mod; luminescence, no dopamine; stronger effect = higher value; luminescence at 10 µM; 1,900 tested, 0.8% active; in the data active = luminescence above about 3900
Isoprot counter = isoproterenol response counter-screen activity for D1 modulators. shares compounds with D1 allo mod. HEK293 D1 CRE-luciferase, isoproterenol EC30 counter-screen. calls only at 10 µM. 2,200 tested, 63% active;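 active = luminescence in either replicate above plate mean of wells with a partly effective reference agonist dose plus 3 SD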;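 note: isoproterenol raises cAMP through native beta-adrenoceptor Gs so signal bypasses D1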
* hit, by the source's call; i = inactive; nt = no result shown; + = active, no number. In the library only some 7.6% were active in any assay of this set; here they are far more common.

SMILES	M1 antagonist	D1 allo mod	hDAT+cocaine	HEK293 NFkB inh	Jurkat viability	M1 ag	D1 PAM confirm	D1 ag no DA	Isoprot counter
OC(c1ccc(Cl)cc1)c1nnc(-c2ccccc2)o1 (stereo not drawn)	0.043	0.85	0.71	6	-4	0.095	nt	nt	nt
CCOC(=O)N1CCC(NC(=O)Cn2nc(Cc3ccncc3)c3ccccc3c2=O)CC1	0.06	4.3*	1.5	3	-11	-0.059	6112	1664	i
CCOC(=O)c1nn(-c2ccc(OC)cc2)c(=O)c2c(N)scc12	0.42	5.1*	1.3	23	-4	0.16	6660*	1672	i
CC(=O)C1=C(C)NC(SCC(=O)c2ccc(F)cc2)=C(C#N)C1c1ccco1 (stereo not drawn)	-0.42	5.5*	0.66	13	6	-0.48	3664*	1712	i
COc1ccc(NC(=O)CSc2ncnc3c2cnn3Cc2ccccc2)cc1OC	nt	nt	-0.98	nt	nt	nt	nt	nt	nt
CCOc1ccc(Nc2oc(-c3cccs3)nc2C#N)cc1	0.41	5.8*	0.18	-4	8	0.011	11044*	1540	+
CC(=O)COc1ccc2c3c(c(=O)oc2c1)CCCC3	0.07	4.9*	0.019	6	1	0.02	9956*	1048	+
CCOC(=O)CCCSc1nc2sc(C)c(C)c2c(=O)[nH]1	-0.12	2.9*	0.29	10	4	0.031	6744*	nt	+
N#Cc1c2n(c3c(=O)n(Cc4ccc(Cl)cc4)cnc13)CCCCC2	-0.43	11*	1.3	21	6	0.18	13432*	1956	+
COC(=O)c1sc(NC(=O)c2cc3c(s2)CCCC3)nc1C	0.41	-2.1	-0.28	-13	5	-0.44	nt	nt	nt
CCCCCCn1c(CN2CCN(C(=O)c3ccco3)CC2)nc2c1c(=O)n(C)c(=O)n2C	-0.83	0.57	0.27	5	-4	-0.81	nt	nt	nt
O=C(c1ccccc1F)N(Cc1ccc2c(c1)OCO2)Cc1cc2cc3c(cc2n2nnnc12)OCO3	nt	nt	0.88	nt	nt	nt	nt	nt	nt
Nc1nc2sc3c(c2c(=O)s1)CCCC3	0.24	14*	-0.24	3	-4	1.2	13312*	1256	+
Cc1ccc(CNC(=O)CCCn2c(=O)[nH]c3ccccc3c2=O)cc1	0.54	-0.18	0.022	7	0	-0.28	nt	nt	nt
COc1ccc(-c2cc(C(F)(F)F)nc(SCCC(=O)N3CCCC3)n2)cc1	nt	nt	-1.1	nt	nt	nt	nt	nt	nt
Nc1nc(SCc2nnc(SCC(=O)O)n2-c2ccccc2)nc2sc3c(c12)CCCC3	nt	nt	0.049	nt	nt	nt	nt	nt	nt
CCCCn1c(NCCC)nc2c1c(=O)[nH]c(=O)n2C	0.79	5.9*	0.046	14	-1	-0.035	9640*	1280	i
CCCCCn1c(N)c(C#N)c2nc3ccccc3nc21	-0.41	5*	0.33	12	-1	0.56	13676*	1656	i
N#CC1=C2SCC(O)(c3ccccc3)N2C(=O)CC1c1ccccc1F (stereo not drawn)	nt	nt	0.087	nt	nt	nt	nt	nt	nt
CCOCCn1c(CN2CCN(c3ccc(OC)cc3)CC2)nc2c1c(=O)n(C)c(=O)n2C	0.6	-0.75	0.74	-2	9	0.6	nt	nt	nt
Cc1ccc2cc(CN(C)C(=O)C3CCCO3)c(=O)[nH]c2c1 (stereo not drawn)	1.5	nt	-1.3	5	-6	0.96	nt	nt	nt
Cn1c(/C(C#N)=C/C2CC=CCC2)nc2ccccc21 (stereo not drawn)	-0.13	3.8*	-0.53	8	-3	0.57	9264*	1596	i
COc1cccc(NC(=O)Nc2ccc3c(c2)N(C)C(=O)CS3)c1	nt	nt	0.6	nt	nt	nt	nt	nt	nt
CCCC(=O)N(Cc1cc2cccc(C)c2[nH]c1=O)c1ccccc1OC	0.031	0.13	-0.32	18	-1	-0.21	nt	nt	nt
Cc1cc2n(n1)C(c1sccc1C)Nc1ccccc1-2 (stereo not drawn)	-0.058	8.4*	-0.13	2	6	-1.2	9040*	nt	+
SMILES	M1 antagonist	D1 allo mod	hDAT+cocaine	HEK293 NFkB inh	Jurkat viability	M1 ag	D1 PAM confirm	D1 ag no DA	Isoprot counter
Cc1c(S(=O)(=O)Nc2cccc(Cl)c2)c(=O)n(C)c(=O)n1C	-0.85	2.7*	1.2	4	-1	-0.036	6100	1648	i
CCOC(=O)Nc1sc(C(=O)N(CC)CC)c(C)c1C(=O)OCC	0.06	5.1*	1.9	7	-10	1.3	14176*	1880	i
Cc1ccccc1NS(=O)(=O)c1ccc2[nH]cc(C(=O)N(C)Cc3ccco3)c(=O)c2c1	0.033	0.46	1.9	-1	2	-1	nt	nt	nt
N=c1sc2ccccc2n1-c1ccccc1	0.041	21*	0.31	-7	nt	-0.21	9268*	1508	+
COc1ccc(-n2ncc3c(N4CCN(c5cccc(C)c5C)CC4)ncnc32)cc1	-0.012	-0.063	nt	8	-3	-0.099	nt	nt	nt
COc1ccc(NC(=O)CCCn2c(=S)[nH]c3ccccc3c2=O)cc1	nt	nt	-0.73	nt	nt	nt	nt	nt	nt
Cc1ccc(S(=O)(=O)N2C(=S)SCC2(C)C)cc1	0.76	1.3	-0.43	-4	12	-0.013	nt	nt	nt
NC(=O)c1cnn2c(C(F)(F)F)cc(-c3ccccc3)nc12	0.58	7.9*	-0.76	1	-3	0.45	17628*	1408	+
CCNc1nc(C)nc2c1oc1ccccc12	0.49	9.3*	1.5	6	nt	-0.1	16376*	nt	+
N#Cc1c2n(c3c(=O)n(Cc4ccccc4)cnc13)CCCC2	-0.019	4.6	0.22	8	-2	-0.044	nt	nt	nt
O=C(NCC(=O)N(c1ccccc1)C(C(=O)NC1CCCC1)c1cccnc1)c1cccs1 (stereo not drawn)	nt	nt	-0.4	nt	nt	nt	nt	nt	nt
O=C(O)c1ccc(Cl)c(S(=O)(=O)NCc2ccco2)c1	-0.1	nt	-0.81	12	-1	-1	nt	nt	nt
COc1ccc(NC(=O)c2cccs2)cc1OC	-0.39	8*	-0.13	12	10	-0.66	13868*	1416	+
COc1ccc(-c2cc(C(F)(F)F)nc(SCCC(=O)Nc3cc(C)on3)n2)cc1	-0.4	-0.8	1.2	0	4	1.7	nt	nt	nt
Cc1[nH]nc2c1C(c1ccc(F)cc1)C1=C(CC(C)(C)CC1=O)N2 (stereo not drawn)	-0.0036	6.3*	0.25	5	-3	0.96	12860*	1600	i
